Experimental data taken from ChEMBL document CHEMBL4038313, “Expanding the Antiviral Spectrum of 3-Fluoro-2-(phosphonomethoxy)propyl Acyclic Nucleoside Phosphonates: Diamyl Aspartate Amidate Prodrugs” (J Med Chem, 2017).

Key:
[1] = Half life in human liver microsomes at 0.1 uM in presence of NADPH by HPLC-MS/MS method; format: ADME, microsome
Summary of the method: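 Pooled human liver microsomes preincubated 10 min at 37 °C with an NADPH-regenerating system (1 mM NADP, 5 mM G6P, G6PDH) in pH 7.4 phosphate with 3 mM MgCl2 and 1 mM EDTA. Compound added at final 0.1 μM and sampled at 0–60 min into acetonitrile/methanol. Analysed by HPLC-MS/MS, mean of two experiments.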

Human alphaherpesvirus 3 [2] = assay: Antiviral activity against thymidine kinase deficient Varicella-Zoster virus 07-1 infected in HEL cells assessed as inhibition of plaque formation; format: functional, cell-based; conditions: Human alphaherpesvirus 3, 07-1, HEL
Summary of the method: (§1)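 HEL fibroblast monolayers inoculated with 100 CCID50 HCMV (AD-169, Davis) or 20 PFU VZV (TK+ Oka, TK− 07-1). Adsorbed 1–2 h, inoculum removed, then incubated with compound dilutions. HCMV cytopathicity or VZV plaques scored once untreated infected controls reached completion. EC50 is 50% reduction. SI is CC50/EC50, and the potency ratio is the ratio of EC50s.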

[3] = test system: Human immunodeficiency virus 1; assay: Antiviral activity against CXCR4-tropic HIV-1 NL4-3 infected in human TZM-bl cells assessed as inhibition of virus-induced cytopathic effect preincubated with cells for 30 mins followed by viral infection measured after 48 hrs in presence of p-24 HIV-1 Ag by luciferase reporter gene assay; format: functional, cell-based; conditions: Human immunodeficiency virus 1, NL4-3, TZM-bl
Summary of the method: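 TZM-bl cells, 1 × 10^4 per well in DMEM with 10% FBS and 10 mM […], incubated 30 min at 37 °C with compound. Then HIV-1 NL4.3 (X4) or BaL (R5) added at 100 pg p24 Ag per well. After 48 h, cells lysed with luciferase substrate. Tat-induced luminescence read after 10 min dark incubation as a measure of replication.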

[4] = Cytotoxicity against human HepG2.2.15 cells assessed as cell viability by tetrazolium dye uptake assay; format: cell-based, HepG2 2.2.15
Summary of the method: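 HepG2.2.15 cells (two integrated copies of HBV ayw1 genome) were seeded at 1.5 × 10^4 cells/well in DMEM with 2% FBS, 380 μg/mL G418, glutamine, antibiotics and nonessential amino acids. After 16−24 h, medium with various compound concentrations was added in triplicate and renewed on day 3. After 6 days of treatment, viability was read by MTS uptake and CC50 was calculated.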

[5] = test system: Human immunodeficiency virus 1; assay: (§2) Antiviral activity against CXCR4-tropic HIV-1 NL4-3 infected in human PHA-stimulated PBMC assessed as inhibition of viral replication by measuring reduction in p24 antigen production preincubated with cells for 30 mins followed by viral infection measured on day 10 post infection in presence of IL-2 by ELISA; format: functional; conditions: Human immunodeficiency virus 1, NL4-3
Summary of the method: (§3)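 PBMCs stimulated with 2 μg/mL PHA for 3 days at 37 °C, then 5 × 10^5 cells/ml preincubated 30 min at 37 °C with serial compound dilutions plus 2 ng/mL IL-2. Infected with 1500 pg/well HIV-1 BaL or 500 pg/well other isolates. IL-2 re-added on days 3 and 6. Supernatant p24 Ag measured by ELISA at day 10. EC50 is 50% inhibition of replication.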

[6] = Half life in human plasma at 1 uM by HPLC-MS/MS method; format: ADME, cell-free
Summary of the method: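 Human plasma preincubated 10 min with pH 7.4 phosphate buffer at 37 °C. Compound added at final 1 μM and sampled at 0, 0.5, 1, 1.5 and 2 h into acetonitrile. Centrifuged and analysed by HPLC-MS/MS. t1/2 is the mean of two experiments.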

[7] = test system: Human immunodeficiency virus 1; assay: Antiviral activity against tenofovir-resistant CXCR4-tropic HIV-1 NL4-3 harboring reverse transcriptase K65R mutant infected in human MT4 cells assessed as inhibition of viral replication inhibition of virus-induced cytopathic effect after 6 days by XTT dye based assay; format: functional, cell-based; conditions: Human immunodeficiency virus 1, NL4-3, MT4, 144 h
Summary of the method: (§4)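 MT-4 cells, 1 × 10^4 per well, given compound dilutions and wild-type NL4-3 or K65R NL4-3. Virus titred to give 85–95% cell killing at day 6. Incubated 6 days at 37 °C, 5% CO2. Viability read by XTT at 450/650 nm. EC50 from CPE reduction and toxicity from uninfected drug wells, by four-parameter fit. Fold change is K65R EC50 over wild-type EC50.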

Hepatitis B virus = assay: Antiviral activity against HBV ayw1 infected in human HepG2(2.2.15) cells assessed as reduction in viral replication by measuring extracellular viral DNA copy number after 6 days by real-time qPCR method; format: functional, cell-based; conditions: ayw1, HepG2 2.2.15, 144 h
Summary of the method: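 HepG2.2.15 cells (two copies of HBV ayw1 genome), 1.5 × 10^4/well in DMEM with 2% FBS and 380 μg/mL G418. After 16–24 h, compound added in triplicate, medium with compound renewed at day 3. Supernatant collected at day 6, Pronase-treated, and extracellular HBV DNA measured by TaqMan qPCR (precore/core) against an HBV DNA standard curve. EC50/EC90 derived; CC50 by MTS uptake.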

[8] = test system: Human immunodeficiency virus 1; assay: as §2, with “CCR5 tropic HIV1 BaL” for “CXCR4-tropic HIV-1 NL4-3”; format: functional; conditions: Human immunodeficiency virus 1, BaL; summary of the method: as §3
[9] = Selectivity index, ratio of CC50 for human TZM-bl cells to EC50 for CCR5 tropic HIV1 BaL infected in human TZM-bl cells; format: toxicity, cell-based; conditions: read-out: Ratio CC50/EC50
[10] = test system: Human immunodeficiency virus 1; assay: Selectivity ratio of EC50 for tenofovir-resistant CXCR4-tropic HIV-1 NL4-3 harboring reverse transcriptase K65R mutant infected in human MT4 cells to EC50 for CXCR4-tropic HIV-1 NL4-3 infected in human MT4 cells; format: functional; summary of the method: as §4
[11] = Selectivity index, ratio of CC50 for HepG2.2.15 cells to EC50 for HBV ayw1 infected in human HepG2(2.2.15) cells assessed as reduction in viral replication by measuring intracellular viral DNA copy
Summary of the method: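 Run as the HepG2.2.15 6-day assay (triplicate compound, medium with compound renewed at day 3). At the end, total intracellular DNA was isolated from the cells and HBV DNA copy number measured by TaqMan qPCR. EC50/EC90 derived; SI is CC50/EC50.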

Human alphaherpesvirus 3 [12] = assay: Antiviral activity against thymidine kinase expressing Varicella-Zoster virus Oka strain assessed as inhibition of plaque formation; format: functional; conditions: Human alphaherpesvirus 3, strain Oka vaccine; summary of the method: as §1

CCCCCOC(=O)C[C@H](NP(=O)(CO[C@H](CF)Cn1cnc2c(N)ncnc21)Oc1ccccc1)C(=O)OCCCCC (some centres undefined)
half-life at 0.1 µM [1]: 2 min
EC50 (Human alphaherpesvirus 3 [2]): 57 nM
EC50 [3]: 10 nM
CC50 [4]: 20300 to 22600 nM
IC50 [5]: 3 nM
half-life at 1 µM [6]: 89 min
EC50 [7]: 170 nM
EC50 (Hepatitis B virus): 10 nM
EC90 (Hepatitis B virus): 1970 nM
IC50 [8]: 22 nM
selectivity ratio [9]: 7910
Ratio EC50 [10]: 5.7
Ratio CC50/EC50 [11]: 1017
EC50 (Human alphaherpesvirus 3 [12]): 50 nM
